Experimental data published in paper PMC7613793 (Cell metabolism, 2022).
“Also recorded” adds a separate entry of the source.

Experiments:
primary tanycytes = format: in vitro ADME, rat; conditions: 37 °C
Procedure, shortened: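 Rat tanycytes from median eminences of P10 pups, seeded on coated permeable supports (90 000 cells/cm2) 17 days after isolation: 4 days in 10% donor bovine serum, then 3 days serum-free with insulin and putrescine. On day 7, 15 min preincubation at 37 °C ± 1000 nM exendin9-39. Apical 0.7 nM 125I-liraglutide (1 μCi/ml) ± unlabeled liraglutide 10–10 000 nM, 60 min, 37 °C, shaking. Uptake read from cut supports; release in fresh buffer up to 1 h.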

rat primary tanycytes = assay: pCREB induction in primary tanycytes; format: cell-based; conditions: Supplementary Fig. 2a
[1] = format: in vivo, mouse
[2] = tested on: tanycytes and neuron-like cells of the ME and vmARH; assay: pCREB immunohistochemistry in ME/ARH after intravenous liraglutide; format: in vivo, mouse; conditions: mice, 90 nmol/Kg, at 1 min, n = 4 animals per group, Fig. 1f-h
Procedure, shortened: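 Male mice, 8-10 weeks, fitted with a jugular vein catheter under ketamine-xylazine. Saline or liraglutide given i.v. at 90 nmol/Kg, then transcardial perfusion with saline and 0.1M PBS-4% PFA (pH 7.4). 30 μm free-floating sections double-stained with chicken anti-vimentin and rabbit anti-phospho-CREB. pCREB-positive tanycytes and neuron-like cells counted in ME, vmARH, dmARH and total ARH, 3–4 sections per animal. Unpaired t-test.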

hypothalamic neurons = format: in vivo, mouse
[3] = tested on: tuberal region of the hypothalamus; format: in vivo, mouse; conditions: mice, intravenous (jugular vein), 90 nmol/Kg, 15 and 60 seconds after injection; Fig. 1a
[4] = tested on: dipeptidyl peptidase 4 (DPP-4); conditions: cited from earlier work

Molecule: ^125I-liraglutide: radioactively labeled liraglutide
- Liraglutide accumulation in tanycytes relative to endothelial cells (primary tanycytes; 125I-liraglutide 0.7 nM, with or without unlabeled liraglutide 10 μM, transwell, uptake buffer pH 7.4, 60 min, n = 3, 3, 8, 8 wells from 2 independent experiments, Fig. 1c): approximately 4 times
- Time to saturation of uptake by tanycytes (primary tanycytes; pulse-chase experiment in vitro, Fig. 1e): ≤ 15 min

Molecule: CCCCCCCCCCCCCCCC(=O)N[C@@H](CCC(=O)NCCCC[C@H](NC(=O)[C@H](C)NC(=O)[C@H](C)NC(=O)[C@H](CCC(N)=O)NC(=O)CNC(=O)[C@H](CCC(=O)O)NC(=O)[C@H](CC(C)C)NC(=O)[C@H](Cc1ccc(O)cc1)NC(=O)[C@H](CO)NC(=O)[C@H](CO)NC(=O)[C@@H](NC(=O)[C@H](CC(=O)O)NC(=O)[C@H](CO)NC(=O)[C@@H](NC(=O)[C@H](Cc1ccccc1)NC(=O)[C@@H](NC(=O)CNC(=O)[C@H](CCC(=O)O)NC(=O)[C@H](C)NC(=O)[C@@H](N)Cc1cnc[nH]1)[C@@H](C)O)[C@@H](C)O)C(C)C)C(=O)N[C@@H](CCC(=O)O)C(=O)N[C@@H](Cc1ccccc1)C(=O)N[C@H](C(=O)N[C@@H](C)C(=O)N[C@@H](Cc1c[nH]c2ccccc12)C(=O)N[C@@H](CC(C)C)C(=O)N[C@H](C(=O)N[C@@H](CCCNC(=N)N)C(=O)NCC(=O)N[C@@H](CCCNC(=N)N)C(=O)NCC(=O)O)C(C)C)[C@@H](C)CC)C(=O)O [liraglutide]
- pCREB in rat primary tanycytes (rat primary tanycytes; liraglutide treatment): induced
- Energy expenditure ([1]; control mice, 0.1 mg/kg for 3 consecutive days, vs saline): markedly reduced
- Food intake ([1]; control mice, 0.1 mg/kg for 3 consecutive days, vs saline, Fig. 3b): markedly reduced
- Fatty acid oxidation ([1]; control mice, 0.1 mg/kg for 3 consecutive days, Fig. 3e): increased fatty acid oxidation
- Fat mass ([1]; control mice, 0.1 mg/kg for 3 consecutive days, NMR body composition, Fig. 3d): fat mass reduction
- Anti-obesity effects in iBot mice ([1]; mouse, in vivo, 0.1 mg/kg): abrogated
- pCREB in tanycytes and neuron-like cells of the ME and vmARH vs saline [2]: markedly induced pCREB
- c-Fos activation of neurons in AHN, PVH and LHA, control mice (hypothalamic neurons; anesthetized control mice, ten minutes after intravenous injection, 90 nmol/Kg): activated
- c-Fos expression in DMH and ZI, control mice (hypothalamic neurons; control mice, one hour after intraperitoneal injection): did not significantly upregulate c-Fos expression
- c-Fos expression, iBot mice (hypothalamic neurons; iBot littermates, one hour after intraperitoneal injection, Fig. 2d-f): unaffected
- c-Fos expression in hypothalamic neurons, iBot mice (hypothalamic neurons; mouse, in vivo, iv): failed to significantly induce c-Fos expression
- c-Fos activation of neurons in PVH and LHA (not AHN), control mice (hypothalamic neurons; unanesthetized control mice, one hour after intraperitoneal injection, Fig. 2): remain activated
- Route of brain entry of fluorescently labeled liraglutide [3]: did not cross the microvascular endothelial cells of the BBB; also recorded: extravasated through the fenestrated vessels of the ME
- Cleavage by DPP-4 and half-life compared to endogenous GLP1 ([4]; ref Kim and Egan, 2008): reduces its cleavage by DPP-4 and prolongs its half-life

Molecule: Glucagon-like peptide 1 (GLP1; 7–36 amide)
- Degradation by DPP-4 in vivo ([4]; in vivo, ref not given): rapid degradation

Molecule: liraglutide^564: fluorescently labeled liraglutide provided by Novo Nordisk
- Route of brain entry of fluorescently labeled liraglutide [3]: does not extravasate from BBB vessels

Molecule: exendin 9-39
- Effect on liraglutide-induced pCREB in rat primary tanycytes (rat primary tanycytes; co-treatment with liraglutide): blunted
